Activity calls are given as the source filed them. The calls are words filed in the database; no cut-off is given here.
Test system: HL-60
Assay: Cytotoxicity against human HL-60 cells after 72 hrs by MTT assay
Assay type: functional, cell-based
Procedure, shortened: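 HL-60 cells grown in RPMI 1640 with 10% FBS, L-glutamine, penicillin and streptomycin, seeded at 3 × 10^4 cells/mL, and preincubated 24 h at 37 °C in 5% CO2. Sample in EtOH-H2O (1:1) added to a final 0.01-10 µg/mL, with vehicle-only controls, for 72 h. MTT added for 4 h, then formazan dissolved in DMSO and read at 550 nm. IC50 taken from the dose-response curve.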

Structure (SMILES)	IC50 (HL-60, 72 h)	Activity
C[C@@H]1CC[C@@]2(OC1)O[C@H]1C[C@H]3[C@@H]4C[C@H](O)[C@H]5C[C@@H](O[C@@H]6O[C@H](CO)[C@H](O[C@@H]7O[C@H](CO)[C@@H](O)[C@H](O[C@@H]8OC[C@@H](O)[C@H](O)[C@H]8O)[C@H]7O[C@@H]7O[C@H](CO)[C@@H](O)[C@H](O)[C@H]7O)[C@H](O)[C@H]6O)[C@H](O)C[C@]5(C)[C@H]4CC[C@]3(C)[C@H]1[C@@H]2C	> 10 µg/mL	–
CC(C)CC[C@H](O)[C@@H](C)[C@H]1[C@@H](O[C@@H]2O[C@H](CO)[C@@H](O)[C@H](O)[C@H]2O)C[C@H]2[C@@H]3CC=C4C[C@@H](O)C[C@@H](O[C@@H]5O[C@H](CO)[C@@H](O)[C@H](O)[C@H]5O)[C@]4(C)[C@H]3CC[C@]12C	–	inactive
CC(C)CC[C@H](O)[C@@H](C)[C@H]1[C@@H](O[C@@H]2O[C@H](CO)[C@@H](O)[C@H](O)[C@H]2O)C[C@H]2[C@@H]3CC=C4C[C@@H](O)C[C@@H](O[C@@H]5O[C@@H](C)[C@H](O)[C@@H](O)[C@H]5O)[C@]4(C)[C@H]3CC[C@]12C	–	inactive

From ChEMBL document CHEMBL1158007, “Steroidal glycosides from the bulbs of Allium jesdianum” (J Nat Prod, 1999)
